Screening data as filed in PubChem BioAssay.
HCT116 PTEN-null = growth suppression of PTEN-null HCT116, primary screen, cell-based, CellTiter-Glo; HCT116 PTEN-null viability, 60 h; active compounds read low; viability, % at 10 µM; 140,000 tested, 1.2% active;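 active means viability at or below a set limit, 4 SD under the median of all tested compounds, cut at about 3.7% in these data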;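 further: PTEN knockout HCT116 line with beta catenin targeted HCT116 as companion control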
HUVEC prolif 384 = inhibitors of HUVEC proliferation, primary screen, cell-based, 384-well | AID 648, 2007 | 86,000 tested, 1.1% active | viability, % at 10 µM (by protocol) | CellTiter-Glo luminescence, 72 h; active compounds read low;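 active means viability at or below 30%; inactive means viability above 30%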;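 further: 100% = median luminescence of DMSO-only cell control wells on each plate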
bCat KO growth = primary screen for growth suppressors in beta-catenin knockout HCT116 cells (colon tumor, human) | AID 818, 2007 | viability, % at 10 µM | 140,000 tested, 1.5% active | HCT116 beta-catenin knockout viability, CellTiter-Glo, 60 h; active compounds read low;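 active means viability at or under a set limit, the compound median less 4 SD, cut at about 6% in these data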;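 further: 0% = Hyamine 1622 control at 20 µM and 100% = untreated cell control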
H69AR inhibit = proliferation blockers of H69AR lung cancer cells, primary screen, cell-based, human, 86K library. viability, % at 10 µM. 85,000 tested, 6% active. H69AR lung tumor viability, ATP luminescence, 72 h; active compounds read low;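 active means viability at or below 40%; inactive means viability above 40%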;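 further: multidrug resistant small cell line overexpressing MRP-1 efflux transporter; 100% = mean luminescence of untreated control wells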
Lung fibro prol = antiproliferative effect on LL 47 fibroblasts – human, LL 47 cells, CellTiter-Glo luminescence, primary screen | 85,000 tested, 1.1% active | viability, % at 10 µM | AID 719, 2007 | LL 47 human lung fibroblast viability, ATP luminescence; active compounds read low;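 active means viability at or below 50% in the single dose screen; inactive means viability above 50%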;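 further: compound exposure lasted 72 h before the ATP readout; 100% = median luminescence of untreated cell-only wells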
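Benchmarks: Cell-only wells, no compound | Test system: LL 47 human lung fibroblasts, passage 12 or lower | Input: 1,150 cells/well | Measured by: CellTiter-Glo luminescence measuring cellular ATP | Medium: IMEM, 15% FBS supplement | Schedule: Overnight attachment after seeding, then 72 h compound exposure at 37 °C | Doses: Compound addition at 0.1% DMSO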
* = called active by the depositor; . = no result given; ! = not confirmed by another sample. Shown is part of a subset that was picked to be rich in hits.

SMILES	HCT116 PTEN-null	HUVEC prolif 384	bCat KO growth	H69AR inhibit	Lung fibro prol
Cc1cc2nnn(-c3nnc(-c4ccccc4)c4ccccc34)c2cc1C	91.3	.	92.3	.	.
CC(=O)N1CCN(CC(=O)Nc2ccccc2Sc2ccccc2)CC1	91.7	.	93.6	.	.
CNCCCC12CCC(c3ccccc31)c1ccccc12	31.6	67.2	46.8	8.6*!	74.0
Cc1ccc(C(=O)/C=C/c2ccc(Br)cc2)o1	1.4*	.	2.2*	.	.
O=S(=O)(c1ccc(N2CCN(CCO)CC2)nc1)N1CCCCC1	102.4	113.0	88.7	91.5	108.0
CCC(=O)N1CCN(c2cc3c(cc2F)c(=O)c(C(=O)O)cn3CC)CC1	.	96.3	.	99.5	100.7
CN(CC(=O)Nc1cccc(F)c1)C(=O)CCCc1cccs1	97.5	.	93.3	.	.
CCOC(=O)c1c(-c2ccccc2)oc2cc(CN(C)C)c(O)c(CN(C)C)c12	.	9.3*	.	10.3*	93.6
O=c1[nH]c(N2CCN(c3ccccc3)CC2)nc2c1CCCC2	106.9	76.8	106.2	21.3*	100.4
Nc1nnnn1/N=C/c1cccc(OCc2ccccc2Cl)c1	69.8	16.5*	81.4	72.4	88.4
O=C(NNc1c(Cl)cc(Cl)cc1Cl)C1CCC1	93.4	.	91.0	.	.
COc1cc2c(cc1NC(=S)Nc1cccc(C(F)(F)F)c1)oc1ccccc12	39.3	45.5	71.1	30.2*	98.6
CC1(C)CC(=O)C2=C(C1)N(c1ccccc1)C(N)=C(C#N)C2c1ccccc1 (centres undefined)	98.9	92.8	89.0	56.7	87.5
CCSC1=C(C#N)C(c2ccccc2OC)CC(=O)N1 (centres undefined)	94.4	112.6	92.3	86.9	97.8
CCN(CC)S(=O)(=O)c1ccc2oc(C(=O)NCc3ccc(C)cc3)c(C)c2c1	72.1	85.3	80.2	38.3*	88.2
CCCCCNC(=O)c1c[nH]c2ccc(S(=O)(=O)N3CCC4(CC3)OCCO4)cc2c1=O	61.0	.	54.3	.	.
O=C(C1=NNC2C(=O)N(c3ccccc3)C(=O)C12)c1nc(Cl)ccc1Cl (centres undefined)	99.9	.	96.3	.	.
C=CCn1c(=N)n(CC(O)COc2ccccc2OC)c2ccccc21 (centres undefined)	75.4	79.3	60.1	74.5	94.1
Cc1cc(C)c2[nH]c(O)c(N=NC(=S)NCC3CCCO3)c2c1 (centres undefined)	74.2	.	77.7	.	.
Cc1oc2c(c1C(=O)c1ccc(Cl)cc1)C(=O)C(=O)c1ccccc1-2	0.9*	.	0.9*	.	.
Cc1cccc(Cn2cc(/C=C/[N+](=O)[O-])c3ccccc32)c1	3.0*	.	3.2*	.	.
O=C(/C=C/c1ccc(F)cc1)c1ccccc1Br	2.2*	.	2.6*	.	.
Cc1nn(Cc2ccc(Cl)c(Cl)c2)c(C)c1NC(=O)c1cc(-c2ccc3c(c2)OCO3)on1	1.8*	12.2*	1.5*	1.4*	76.4
O=C1CC(c2ccco2)Cc2nc(Nc3nc(-c4ccccc4)c4ccccc4n3)ncc21 (centres undefined)	3.5*	54.5	3.4*	.	25.3*
COc1ccc(CCNC(=O)C2CCN(Cc3nc(-c4ccc(Cl)cc4)oc3C)CC2)cc1OC	.	84.4	.	101.1	99.5
SMILES	HCT116 PTEN-null	HUVEC prolif 384	bCat KO growth	H69AR inhibit	Lung fibro prol
O=C(COc1ccccc1-c1ccccc1)NCc1cccc(Cl)c1	82.8	.	91.6	.	.
O=C(N/N=C/c1ccc(Br)s1)c1ccccc1[N+](=O)[O-]	86.7	.	74.8	.	.
CCCCSc1nc(C)cc(SCC(=O)N/N=C/c2cccc(OC)c2O)n1	4.3	.	5.3*	.	.
COc1ccc([N+](=O)[O-])cc1N(CC(=O)NCCC1=CCCCC1)S(C)(=O)=O	98.0	.	80.7	.	.
O=C1c2cccc3cccc(c23)C(=O)N1c1nccs1	113.3	107.6	92.9	97.4	106.8
COc1ccc(OC)c(-c2csc(NC(=O)CSc3ccc([N+](=O)[O-])cc3)n2)c1	75.0	.	85.1	.	.
Cc1ccc(NC(=O)CN2CCCCCC2)c(Br)c1	91.6	91.7	93.1	91.6	117.0
CC1CCCN(S(=O)(=O)c2ccc(S(=O)(=O)N3CCCN(Cc4ccccc4)C3)cc2)C1 (centres undefined)	.	41.3	.	31.4*	85.1
COc1ccc(-n2cnnc2SCC(=O)NC2CCCc3ccccc32)cc1 (centres undefined)	100.0	.	90.0	.	.
COc1ccc(NC(=O)CSc2nnc(C3CC3)n2-c2ccccc2)cc1	96.2	91.2	92.5	93.9	94.7
Cn1c(=O)c2c(SCC(=O)N3CCOCC3)nc(CC(C)(C)C)nc2n(C)c1=O	61.0	45.4	49.0	24.1*	35.5*
Cc1cc(Nc2nc3ccccc3nc2Cl)n(-c2ccc([N+](=O)[O-])cc2)n1	37.8	67.0	20.1	21.4*	67.6
CCC(=O)Nc1cc(C(=O)OCC(=O)c2ccccc2)ccc1C	91.9	.	85.4	.	.
